Screens from PubChem.
FGF22 binding – shifts melting point of recombinant human FGF22 | 340,000 tested, 1.5% active | Q9HCT0 | recombinant FGF22 thermal shift, SYPRO orange fluorescence; percent of sucrose octasulfate shift, DMSO zero | AID 651658 | activity (Tm shift, normalised), % at 9.99 µM;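 active means mean Tm shift, scaled 0 neutral to 100 positive control, at about 1.3% or above, every replicate too, limit read from the data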
Target sequence (Q9HCT0 whole entry, looked up): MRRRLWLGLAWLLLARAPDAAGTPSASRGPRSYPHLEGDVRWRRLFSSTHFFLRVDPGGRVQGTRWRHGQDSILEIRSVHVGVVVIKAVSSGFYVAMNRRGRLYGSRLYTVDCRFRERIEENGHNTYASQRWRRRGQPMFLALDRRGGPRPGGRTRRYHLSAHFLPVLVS
ERAP1 inh – blocks human ERAP1 aminopeptidase activity; Q9NZ08; recombinant ERAP1, Leu-AMC fluorescence, 60 min; inhibition, % at 10.7 µM; 340,000 tested, 0.15% active;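 active means mean replicate inhibition of at least 30%, or all replicates individually reaching that 30% level; inactive means mean below 30% and not every replicate reaching it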;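 further: 0% = neutral control wells and 100% = L-leucinethiol positive control wells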
Ecoli rRNA inh – selective bacterial rRNA inhibition in E. coli. 350,000 tested, 1.6% active. AID 720706. E. coli WT GFP vs humanized-ribosome RFP mutants, fluorescence, 24 h; stronger effect = lower value; DMSO median 0, no signal -100. GFP signal change (wild-type ribosome), % (no concentration beside the values);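 active means significant combined selectivity score with lowered wild-type GFP, culture density cut under 30%, mutant RFP and density less affected; inactive means any of these conditions unmet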
Cneo AK release – Cryptococcus neoformans lysis via adenylate kinase release | C. neoformans lysis, adenylate kinase release luminescence, 4 h; normalised: neutral wells 0, clomiphene wells 100 | AID 651654 | lysis activity, % at 15 µM | 360,000 tested, 0.2% active;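 active means mean lysis activity across replicates of at least 80%, whatever share of replicates individually reach that level; inactive means mean lysis activity below 80%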
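Test system: log-phase Cryptococcus neoformans yeast cells; Quantity: yeast cell density of 5 × 10^6 cells/mL; Buffer or medium: YPD; Doses: single compound concentration per well; Timing: 4 h at 37 °C static, read 1 h later; Measured by: AK luminescence; Read-out basis: lysis from increased AK signal; Control set: Clomiphene as positive control.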
PGC1a acetyl inh – PGC1a acetylation modulation, inhibitor mode; U2OS PGC1a acetylation, AlphaScreen anti-acetyl-lysine; with virally co-expressed GCN5 acetyltransferase; inhibition, % at 15.6 µM; 350,000 tested, 0.17% active;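 active means every replicate shows inhibition of at least 40%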;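 further: 0% = neutral control wells and 100% = positive control wells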
Env fusion inh – HIV envelope-mediated fusion inhibition | HeLa-JRFL Env/CEM21 cell fusion, luciferase | inhibition, % at 12.3 µM | 360,000 tested, 1.1% active | AID 651610;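 active means mean replicate inhibition score of at least 50 and every replicate individually at or above 50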;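 further: 0% = plate neutral controls and 100% = maraviroc near 300 nM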
Starred values were filed as active, the others as inactive; u = inconclusive; x = no result shown; [ ] = dose if it differs, or a comment. This is a sample that favours compounds with a hit; in the whole collection about 3.5% have one here.

SMILES	FGF22 binding	ERAP1 inh	Ecoli rRNA inh	Cneo AK release	PGC1a acetyl inh	Env fusion inh
Cc1ccc(/C=C/C(=O)NCc2ccc(S(N)(=O)=O)cc2)o1	43*	4	15	x	-2	28
C[C@@H]1CN([C@@H](C)CO)C(=O)c2cccc(N(C)C)c2O[C@H]1CN(C)C(=O)Nc1ccc(C(F)(F)F)cc1	0	-3	-4	99*	8	-2[16.7 µM]
COc1ccc(CNC(=O)CN2C(=O)C(C)N(c3ccc(C)cc3)C2=O)cc1 (stereo unspecified)	x	x	x	-1	-3	x
COc1cc2[nH]c(=S)nc(NCCc3ccc(S(N)(=O)=O)cc3)c2cc1OC	42	-2	0	x	8	11
CCN(CC)c1nc(-c2ccccn2)nc(-c2ccccc2)c1C#N	43*	2	-37	x	-6	u
COc1ccccc1Cn1c(=S)[nH]c2ccc(F)cc2c1=O	0	-10	-14*	3	-3	5
Cc1ccc(C(=O)N2CCN(Cc3ccccc3)CC2)o1	0	-2	4	3	x	-1
COc1ccc2[nH]c(=O)c(CN(Cc3ccccc3)C(=S)NCC3CCCO3)cc2c1 (stereo unspecified)	44*	0	17	x	x	25
COC(=O)C[C@@H]1CC[C@@H]2[C@@H](COc3ccc(NC(=O)c4cccc(Cl)c4)cc3C(=O)N2C)O1	0	-1	0	48	x	26[16.7 µM]
NNC(=O)c1ccc(Cn2cc(Br)cn2)o1	0	3	7	x	16	14
CC1CCCC(NC(=O)CN(C)S(=O)(=O)c2cnc[nH]2)C1C (stereo unspecified)	43*	1	11	x	x	-1
Fc1ccc(NC(=S)N2CCCN(c3ccc(C(F)(F)F)cn3)CC2)c(F)c1	x	x	-23	3	-1	61*
COc1ccc(S(=O)(=O)N(C)C[C@@H]2OCCCC[C@H](C)Oc3ccc(NC(=O)c4ccncc4)cc3C(=O)N([C@H](C)CO)C[C@@H]2C)cc1	0	-2	-7	4	-4	14[16.7 µM]
C[C@@H]1CCCCO[C@H](CN(C)C(=O)c2ccncc2)[C@H](C)CN([C@H](C)CO)C(=O)c2cc(NS(=O)(=O)c3cn(C)cn3)ccc2O1	1.7*	-4	1	-4	-19	-6[16.7 µM]
CCCN(C)C[C@H]1Oc2cc(C#Cc3cccnc3)ccc2S(=O)(=O)N([C@@H](C)CO)C[C@H]1C	0	-3	2	-1	-6	0[16.7 µM]
Cc1cnc(C(=O)NCCc2ccc(Cl)cc2)cn1	0	-2	5	3	x	-2
CN(Cc1c(C(=O)N/N=C/c2ccccc2)nnn1-c1nonc1N)c1ccccc1	0	-2	-27*	0	x	0
CC(=O)C1(C)N(O)C(C)(C)C(c2ccco2)=[N+]1[O-] (stereo unspecified)	x	x	x	-1	9	58*
O=C(Nc1ccc(Oc2cccc(C(F)(F)F)c2)nc1)c1ccccc1	0	4	8	0	x	11
COc1ccc(C(=O)NCc2cc(C)nc3ccccc23)cc1OC	0	3	-4	0	3	7
Cc1[nH]c2c(C)cccc2c1CCNS(=O)(=O)c1cccc([N+](=O)[O-])c1	0	-3	-18	x	x	0
COc1ccc(NS(=O)(=O)c2coc(C(N)=O)c2)cc1Cl	0	-3	0	-2	5	13
Cc1ccccc1NC(=O)c1cn2c(nc3ccccc32)c(C#N)c1C	0	-1	13	0	3	-11
CC(C)(C)c1ccc(-n2nc(C#N)c(Cl)cc2=O)cc1	0	2	-27	x	82*	-25
C[C@H]1CN([C@@H](C)CO)C(=O)c2cc(NC(=O)Nc3cccc4ccccc34)ccc2O[C@@H]1CN(C)C(=O)Nc1ccccc1	0	-12	-3	0	4	x
Cc1ccn2c(Nc3ccccc3)c(-c3ccccn3)nc2c1	0	0	7	2	12	66*
Cc1csc(SCC(=O)Nc2ccccc2[N+](=O)[O-])n1	44*	-3	-11	x	-9	-5
